Data reported in PMC6402190 (Clinical and Translational Science, 2017).
“Also recorded” adds a separate entry of the source. Where two headings read alike, the source gives them in different places.

What was measured:
[1] = type: in vivo, human (healthy women)
[2] = Safety: treatment emergent adverse events, laboratory, vital signs, ECG; type: in vivo, human (healthy women); settings: for Dose-dependent AEs or clinically significant findings in safety laboratory values, vital signs, ECG parameters: any of the dose groups
Summary of the method: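 Subjects were healthy women, aged 18–45 years, with BMI 18.0–28.0 kg/m². Part A gave single escalating i.v. doses (6 active, 2 placebo per cohort). Part B gave 240 mg i.v. on day 1 and once daily on days 8–14 (8 active, 4 placebo). AEs were categorized by nature, frequency, duration, severity, investigator-assessed causality and dose-dependence. Clinical laboratory, blood pressure, heart rate and 12-lead/Holter ECG were also recorded. Summaries are descriptive.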

[3] = Local tolerability: Visual Infusion Phlebitis; type: in vivo, human (healthy women)
Summary of the method: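 The investigator scored the infusion site on the Visual Infusion Phlebitis scale, from 0 (no signs) to 5 (advanced thrombophlebitis). Subjects were healthy women given a single i.v. infusion of test compound or placebo. Scoring was done on day 1 predose after catheter placement, at 0.5, 1, 2, 3, 4, 6, 8, 12, 24, 48 and 72 h postdose, and at the post-trial exam.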

[4] = Local tolerability: VAS assessment of pain at infusion site; type: in vivo, human (healthy women)
Summary of the method: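 Healthy women, aged 18–45 years, received single i.v. doses of HPβCD-formulated test compound (60-min infusion in 0.9% saline) or placebo. Pain was self-rated on a 100-mm line (0 = no pain, 100 = unbearable). Read-outs were maximum increase from baseline and area under the VAS-time curve.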

[5] = Local tolerability: ultrasound of the arm veins; type: in vivo, human (healthy women)
Summary of the method: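 Arm veins were examined by ultrasound in healthy women. In the multiple-dose phase of part B, subjects had once-daily 30-min i.v. infusions of 240 mg test compound or placebo on days 8–14. Scans were done at readmission on day 7 and predose on days 9–14. After the day-14 dose they were repeated at 24, 48 and 72 h and at the final exam.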

[6] = part A, single 120 mg i.v., 30-min infusion, N=6, mean ± SD
[7] = part A, single 240 mg i.v., 30-min infusion, N=6, mean ± SD
[8] = part A, single 480 mg i.v., 60-min infusion, N=6, mean ± SD
[9] = part A, single 720 mg i.v., 60-min infusion, N=6, mean ± SD
[10] = part A, single 960 mg i.v., 60-min infusion, N=6, mean ± SD
[11] = part B, single 240 mg i.v. day 1, 30-min infusion, N=8, mean ± SD
[12] = part A, letermovir total (N=30)
[13] = part B, multiple-dose letermovir
[14] = part A, single dose 120 mg (N=6)
[15] = part A, single dose 120 mg (N=6), listed as letermovir
[16] = part A, single dose 240 mg (N=6)
[17] = part A, single dose 480 mg (N=6)
[18] = part A, single dose 720 mg (N=6)
[19] = part A, single dose 960 mg (N=6)
[20] = part A, single dose, letermovir total (N=30)
[21] = part B, multiple dose 240 mg (No. 5)
[22] = part B, multiple dose 240 mg (No. 6)
[23] = part B, single dose 240 mg (N=8)

AUC(0-inf) ([1]; female, human, plasma, intravenous, 240 mg, AUC0–∞ after a single dose, part B, 240 mg single dose): 27500 ng·h/mL | AUC ([1]; female, human, plasma, intravenous, 240 mg, AUCτ,ss, part B, 240 mg q.d., steady state): 33600 ng·h/mL | Tmax ([1]; female, human, plasma, iv, 120 mg): 0.5 h | Tmax ([1]; female, human, plasma, iv, 240 mg): 0.5 h | Tmax ([1]; female, human, plasma, iv, 480 mg): 1 h | Tmax ([1]; female, human, plasma, iv, 720 mg): 1 h | Tmax ([1]; female, human, plasma, iv, 960 mg): 1 h | AUC0–last/D [1, 6]: 0.11 ± 0.03 µg·h/mL/mg | AUC0–∞/D [1, 6]: 0.11 ± 0.03 µg·h/mL/mg | Cmax/D [1, 6]: 0.06 ± 0.01 µg/mL/mg | AUC0–last/D [1, 7]: 0.14 ± 0.04 µg·h/mL/mg | AUC0–∞/D [1, 7]: 0.14 ± 0.04 µg·h/mL/mg | Cmax/D [1, 7]: 0.07 ± 0.01 µg/mL/mg | AUC0–last/D [1, 8]: 0.22 ± 0.04 µg·h/mL/mg | AUC0–∞/D [1, 8]: 0.22 ± 0.04 µg·h/mL/mg | Cmax/D [1, 8]: 0.06 ± 0.01 µg/mL/mg | AUC0–last/D [1, 9]: 0.23 ± 0.03 µg·h/mL/mg | AUC0–∞/D [1, 9]: 0.23 ± 0.03 µg·h/mL/mg | Cmax/D [1, 9]: 0.05 ± 0.00 µg/mL/mg | AUC0–last/D [1, 10]: 0.26 ± 0.06 µg·h/mL/mg | AUC0–∞/D [1, 10]: 0.26 ± 0.06 µg·h/mL/mg | Cmax/D [1, 10]: 0.06 ± 0.01 µg/mL/mg | Tmax ([1]; part B, 240 mg q.d. i.v. day 14, 30-min infusion, N=5, median (minimum-maximum)): 0.50 (0.50–0.50) h | C0h (pre-dose analyte concentration) ([1]; part B, 240 mg q.d. i.v. day 14, N=5, mean ± SD): 193.2 ± 86.23 ng/mL | AUC0–last/D [1, 11]: 0.12 ± 0.02 µg·h/mL/mg | AUC0–∞/D [1, 11]: 0.13 ± 0.02 µg·h/mL/mg | Cmax/D [1, 11]: 0.06 ± 0.01 µg/mL/mg | Tmax ([1]; part B, single 240 mg i.v. day 1, 30-min infusion, N=8, median (minimum-maximum)): 0.50 (0.50–0.50) h | Increase in exposure on dose-doubling ([1]; single i.v. doses 120–960 mg): threefold
Structure (SMILES): COc1cccc(N2CCN(C3=Nc4c(F)cccc4[C@H](CC(=O)O)N3c3cc(C(F)(F)F)ccc3OC)CC2)c1 [Letermovir]
Dose proportionality of Cmax ([1]; single i.v. doses 120–960 mg): dose‐proportional increase; also recorded: approximately proportionally to the dose | Dose proportionality of total exposure AUC0–∞ (AUC0–last) ([1]; single i.v. doses 120–960 mg): slightly more‐than‐dose‐proportional increase; also recorded: more than dose proportional | Dose-dependent AEs or clinically significant findings in safety laboratory values, vital signs, ECG parameters [2]: No clinically significant findings | Dose-dependent AEs or clinically significant findings in safety laboratory values, vital signs, ECG parameters ([2]; listed as letermovir): No dose‐dependent AEs or clinically significant findings | Subjects with mild or moderate TEAEs ([2]; part A): 17 subjects | TEAE Vessel puncture site hematoma [2, 12]: 2 No. of subjects | TEAE Vessel puncture site pain [2, 12]: 4 No. of subjects | TEAE Vessel puncture site reaction [2, 12]: 2 No. of subjects | Treatment-related AE headache ([2]; part A, single-dose letermovir): 2 subjects | Treatment-related AE nausea ([2]; part A, single-dose letermovir): 2 subjects | Treatment-related AE vomiting ([2]; part A, single-dose letermovir): 2 subjects | Subjects reporting TEAEs ([2]; part A, single-dose letermovir (18/30)): 60% | Subjects reporting AEs possibly or probably related to treatment ([2]; part A, single-dose letermovir (eight subjects)): 26.7% | Subjects with mild or moderate TEAEs ([2]; part B): 6 subjects | Subjects reporting TEAEs ([2]; part B, letermovir (6/8)): 75% | Subjects with treatment-related AEs [2, 13]: five | Treatment-related AE dizziness [2, 13]: 2 subjects | Treatment-related AE headache [2, 13]: 2 subjects | General tolerability ([2]; single doses up to 960 mg and multiple once-daily 240 mg i.v.): generally safe and well tolerated | Discontinuations due to AEs ([2]; throughout the study): no discontinuations due to AEs | VIP score ([3]; part A, one subject of 120 mg group, 4 h postinfusion, scale 0–5): 2 | VIP score ([3]; part A, one subject treated with 240 mg, 24 h postinfusion, scale 0–5): 1 | VIP score ([3]; part A, same subject of 120 mg group, 72 h postinfusion, scale 0–5): 1 | VIP score ([3]; part B, one letermovir-treated subject, predose day 14 until 72 h postdose): 1 | VIP score ([3]; part B, throughout the study, all participants except one): 0 | AUC (increase from baseline) of VAS-time curve, Mean (SD) [4, 14]: 2.74 (6.55) h*mm VAS | AUC (increase from baseline) of VAS-time curve, Median [4, 14]: 0.00 h*mm VAS | AUC (increase from baseline) of VAS-time curve, Range [4, 14]: 0.00–16.10 h*mm VAS | VAS maximum increase from baseline, Mean (SD) [4, 14]: 1.17 (2.40) mm VAS | VAS maximum increase from baseline, Median [4, 14]: 0.00 mm VAS | VAS maximum increase from baseline, Range [4, 14]: 0.00–6.00 mm VAS | AUC (increase from baseline) of VAS-time curve, Mean (SD) [4, 15]: 2.74 h*mm VAS | VAS maximum increase from baseline, Mean (SD) [4, 15]: 1.17 mm VAS | AUC (increase from baseline) of VAS-time curve, Mean (SD) [4, 16]: 0.83 (0.61) h*mm VAS | AUC (increase from baseline) of VAS-time curve, Median [4, 16]: 0.83 h*mm VAS | AUC (increase from baseline) of VAS-time curve, Range [4, 16]: 0.00–1.67 h*mm VAS | VAS maximum increase from baseline, Mean (SD) [4, 16]: 1.17 (0.75) mm VAS | VAS maximum increase from baseline, Median [4, 16]: 1.00 mm VAS | VAS maximum increase from baseline, Range [4, 16]: 0.00–2.00 mm VAS | AUC (increase from baseline) of VAS-time curve, Mean (SD) [4, 17]: 0.24 (0.42) h*mm VAS | AUC (increase from baseline) of VAS-time curve, Median [4, 17]: 0.00 h*mm VAS | AUC (increase from baseline) of VAS-time curve, Range [4, 17]: 0.00–1.02 h*mm VAS | VAS maximum increase from baseline, Mean (SD) [4, 17]: 0.5 (0.84) mm VAS | VAS maximum increase from baseline, Median [4, 17]: 0.00 mm VAS | VAS maximum increase from baseline, Range [4, 17]: 0.00–2.00 mm VAS | AUC (increase from baseline) of VAS-time curve, Mean (SD) [4, 18]: 0.39 (0.95) h*mm VAS | AUC (increase from baseline) of VAS-time curve, Median [4, 18]: 0.00 h*mm VAS | AUC (increase from baseline) of VAS-time curve, Range [4, 18]: 0.00–2.33 h*mm VAS | VAS maximum increase from baseline, Mean (SD) [4, 18]: 0.17 (0.41) mm VAS | VAS maximum increase from baseline, Median [4, 18]: 0.00 mm VAS | VAS maximum increase from baseline, Range [4, 18]: 0.00–1.00 mm VAS | VAS maximum increase from baseline, Mean (SD) ([4]; part A, single dose 720 mg (N=6), listed as letermovir): 0.17 mm VAS | AUC (increase from baseline) of VAS-time curve, Mean (SD) [4, 19]: 0.26 (0.64) h*mm VAS | AUC (increase from baseline) of VAS-time curve, Median [4, 19]: 0.00 h*mm VAS | AUC (increase from baseline) of VAS-time curve, Range [4, 19]: 0.00–1.57 h*mm VAS | VAS maximum increase from baseline, Mean (SD) [4, 19]: 0.67 (1.63) mm VAS | VAS maximum increase from baseline, Median [4, 19]: 0.00 mm VAS | VAS maximum increase from baseline, Range [4, 19]: 0.00–4.00 mm VAS | AUC (increase from baseline) of VAS-time curve, Mean (SD) [4, 20]: 0.89 (2.94) h*mm VAS | AUC (increase from baseline) of VAS-time curve, Median [4, 20]: 0.00 h*mm VAS | AUC (increase from baseline) of VAS-time curve, Range [4, 20]: 0.00–16.10 h*mm VAS | VAS maximum increase from baseline, Mean (SD) [4, 20]: 0.73 (1.36) mm VAS | VAS maximum increase from baseline, Median [4, 20]: 0.00 mm VAS | VAS maximum increase from baseline, Range [4, 20]: 0.00–6.00 mm VAS | VAS maximum increase from baseline, Mean (SD) ([4]; part A, single dose, letermovir total (N=30), listed as letermovir): 0.73 mm VAS | AUC (increase from baseline) of VAS-time curve, Mean (SD) [4, 21]: 24.58 (30.23) h*mm VAS | AUC (increase from baseline) of VAS-time curve, Median [4, 21]: 23.95 h*mm VAS | AUC (increase from baseline) of VAS-time curve, Range [4, 21]: 0.00–74.33 h*mm VAS | VAS maximum increase from baseline, Mean (SD) [4, 22]: 0.83 (0.41) mm VAS | VAS maximum increase from baseline, Median [4, 22]: 1.00 mm VAS | VAS maximum increase from baseline, Range [4, 22]: 0.00–1.00 mm VAS | VAS maximum increase from baseline, Mean (SD) ([4]; part B, multiple dose 240 mg (No. 6), listed as letermovir): 0.83 mm VAS | AUC (increase from baseline) of VAS-time curve, Mean (SD) [4, 23]: 0.00 h*mm VAS | AUC (increase from baseline) of VAS-time curve, Median [4, 23]: 0.00 h*mm VAS | AUC (increase from baseline) of VAS-time curve, Range [4, 23]: 0.00 h*mm VAS | VAS maximum increase from baseline, Mean (SD) [4, 23]: 0.00 mm VAS | VAS maximum increase from baseline, Median [4, 23]: 0.00 mm VAS | VAS maximum increase from baseline, Range [4, 23]: 0.00 mm VAS | Ultrasound finding in infusion site arm ([5]; part A, one subject in letermovir-treated group, at follow-up): NCS abnormal finding | Ultrasound finding in infusion site arm ([5]; part B): no abnormal findings
